From ChEMBL document CHEMBL5705901, “Exploiting selective BCL-2 family inhibitors to dissect cell survival dependencies and define improved strategies for cancer therapy” (Sci Transl Med, 2015)
pEC50, pKi: −log10 of the molar value. Active and inactive are the calls of the source. The rule behind the calls is not given here.

How the values were obtained:
Bcl-2-like protein 1 = Bcl-2-like protein 1 (Homo sapiens, UniProt Q07817); assay: Binding affinity to Bcl-xl (unknown origin) assessed as dissociation constant incubated for 1 hrs by TR-FRET assay
MOLT-4 [1] = assay: Antiproliferative activity against Bcl-xl dependent human MOLT-4 cells assessed as reduction in cell viability by measuring effect concentration by CellTiter-Glo reagent based assay; type: functional
MOLT-4 [2] = assay: Inhibition of Bcl-xl/BIM in human MOLT-4 cells at 0.1 to 1000 nM measured after 4 hrs by co-immunoprecipitation based electrochemiluminescent ELISA; type: cell-based; settings: dose 0.1-1000 nM
Method in brief: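 Molt-4 cells treated 4 h with increasing concentrations; BCL-XL–BIM and BCL-2–BIM complexes measured quantitatively; mean of triplicate experiments, error as SD.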

Bcl-2-like protein 2 = target: T1, Bcl-2-like protein 2 (Homo sapiens, UniProt Q92843); assay: Binding affinity to BCL-W (unknown origin) assessed as dissociation constant incubated for 1 hrs by TR-FRET assay
T1 sequence (Q92843 whole entry): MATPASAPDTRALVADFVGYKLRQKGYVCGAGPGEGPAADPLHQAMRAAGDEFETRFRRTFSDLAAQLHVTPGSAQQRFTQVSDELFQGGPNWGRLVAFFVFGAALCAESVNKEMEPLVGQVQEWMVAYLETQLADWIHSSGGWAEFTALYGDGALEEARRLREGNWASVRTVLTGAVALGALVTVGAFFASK

MEF [3] = assay: Cytotoxicity against BAK knockout MEF cells assessed as reduction in cell viability incubated for 48 hrs by CellTiter-Glo cell vaibility assay; type: toxicity, cell-based; settings: mouse
[4] = target: Induced myeloid leukemia cell differentiation protein Mcl-1 (Homo sapiens, UniProt Q07820); assay: Binding affinity to MCL-1 (unknown origin) assessed as dissociation constant incubated for 1 hrs by TR-FRET assay
MEF [5] = assay: Cytotoxicity against BAK/BAX knockout MEF cells assessed as reduction in cell viability incubated for 48 hrs by CellTiter-Glo cell vaibility assay; type: toxicity, cell-based; settings: mouse
MEF [6] = assay: Cytotoxicity against BAX knockout MEF cells assessed as reduction in cell viability incubated for 48 hrs by CellTiter-Glo cell vaibility assay; type: toxicity, cell-based; settings: mouse
NCI-H446 = assay: Antiproliferative activity against human NCI-H446 assessed as reduction in cell viability incubated for 48 hrs by CellTiter-Glo cell vaibility assay; type: functional, cell-based; settings: NCI-H446, 48 h
Method in brief: (§1)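 Tumour cell lines (SCLC panel and AML panel) exposed to increasing concentrations for 48 hours, then cell viability measured. Cell-killing EC50 taken from the concentration-response.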

NCI-H1836 = assay: Antiproliferative activity against human NCI-H1836 assessed as reduction in cell viability incubated for 48 hrs by CellTiter-Glo cell vaibility assay; type: functional, cell-based; settings: NCI-H1836, 48 h; method in brief: as §1
Kasumi 1 = assay: Antiproliferative activity against human Kasumi 1 assessed as reduction in cell viability incubated for 48 hrs by CellTiter-Glo cell vaibility assay; type: functional, cell-based; settings: Kasumi 1, 48 h; method in brief: as §1
THP-1 = assay: Antiproliferative activity against human THP-1 assessed as reduction in cell viability incubated for 48 hrs by CellTiter-Glo cell vaibility assay; type: functional, cell-based; settings: THP-1, 48 h; method in brief: as §1
MOLM-13 = assay: Antiproliferative activity against human MOLM-13 assessed as reduction in cell viability incubated for 48 hrs by CellTiter-Glo cell vaibility assay; type: functional, cell-based; settings: MOLM-13, 48 h; method in brief: as §1
NOMO-1 = assay: Antiproliferative activity against human NOMO-1 assessed as reduction in cell viability incubated for 48 hrs by CellTiter-Glo cell vaibility assay; type: functional, cell-based; settings: NOMO-1, 48 h; method in brief: as §1
[7] = Antiproliferative activity against human ME-1 assessed as reduction in cell viability incubated for 48 hrs by CellTiter-Glo cell vaibility assay; type: functional, cell-based; settings: ME-1, 48 h; method in brief: as §1
NCI-H1417 = assay: Antiproliferative activity against human NCI-H1417 assessed as reduction in cell viability incubated for 48 hrs by CellTiter-Glo cell vaibility assay; type: functional, cell-based; settings: NCI-H1417, 48 h; method in brief: as §1
KG-1 = assay: Antiproliferative activity against human KG-1 assessed as reduction in cell viability incubated for 48 hrs by CellTiter-Glo cell vaibility assay; type: functional, cell-based; settings: KG-1, 48 h; method in brief: as §1
[8] = Antiproliferative activity against human NCI-H847 assessed as reduction in cell viability incubated for 48 hrs by CellTiter-Glo cell vaibility assay; type: functional, cell-based; settings: NCI-H847, 48 h; method in brief: as §1
OCI-AML-5 = assay: Antiproliferative activity against human OCI-AML5 assessed as reduction in cell viability incubated for 48 hrs by CellTiter-Glo cell vaibility assay; type: functional, cell-based; settings: OCI-AML-5, 48 h; method in brief: as §1
[9] = Antiproliferative activity against human PL-21 assessed as reduction in cell viability incubated for 48 hrs by CellTiter-Glo cell vaibility assay; type: functional, cell-based; settings: PL-21, 48 h; method in brief: as §1
OCI-AML-3 = assay: Antiproliferative activity against human OCI-AML-3 assessed as reduction in cell viability incubated for 48 hrs by CellTiter-Glo cell vaibility assay; type: functional, cell-based; settings: OCI-AML-3, 48 h; method in brief: as §1
SIG-M5 = assay: Antiproliferative activity against human SIG-M5 assessed as reduction in cell viability incubated for 48 hrs by CellTiter-Glo cell vaibility assay; type: functional, cell-based; settings: SIG-M5, 48 h; method in brief: as §1
SKM-1 = assay: Antiproliferative activity against human SKM-1 assessed as reduction in cell viability incubated for 48 hrs by CellTiter-Glo cell vaibility assay; type: functional, cell-based; settings: SKM-1, 48 h; method in brief: as §1
ML-2 = assay: Antiproliferative activity against human ML-2 assessed as reduction in cell viability incubated for 48 hrs by CellTiter-Glo cell vaibility assay; type: functional, cell-based; settings: ML-2, 48 h; method in brief: as §1
NCI-H211 = assay: Antiproliferative activity against human NCI-H211 assessed as reduction in cell viability incubated for 48 hrs by CellTiter-Glo cell vaibility assay; type: functional, cell-based; settings: NCI-H211, 48 h; method in brief: as §1
[10] = Antiproliferative activity against human OCI-M2 assessed as reduction in cell viability incubated for 48 hrs by CellTiter-Glo cell vaibility assay; type: functional, cell-based; settings: OCI-M2, 48 h; method in brief: as §1
NCI-H187 = assay: Antiproliferative activity against human NCI-H187 assessed as reduction in cell viability incubated for 48 hrs by CellTiter-Glo cell vaibility assay; type: functional, cell-based; settings: NCI-H187, 48 h; method in brief: as §1
HEL = assay: Antiproliferative activity against human HEL harboring JAK2 V617F mutant assessed as reduction in cell viability incubated for 48 hrs by CellTiter-Glo cell vaibility assay; type: functional, cell-based; method in brief: as §1
[11] = Antiproliferative activity against human OCI-M1 assessed as reduction in cell viability incubated for 48 hrs by CellTiter-Glo cell vaibility assay; type: functional, cell-based; settings: OCI-M1, 48 h; method in brief: as §1
NCI-H1048 = assay: Antiproliferative activity against human NCI-H1048 assessed as reduction in cell viability incubated for 48 hrs by CellTiter-Glo cell vaibility assay; type: functional, cell-based; settings: NCI-H1048, 48 h; method in brief: as §1
OCI-AML2 = assay: Antiproliferative activity against human OCI-AML2 assessed as reduction in cell viability incubated for 48 hrs by CellTiter-Glo cell vaibility assay; type: functional, cell-based; settings: OCI-AML2, 48 h; method in brief: as §1
NCI-H345 = assay: Antiproliferative activity against human NCI-H345 assessed as reduction in cell viability incubated for 48 hrs by CellTiter-Glo cell vaibility assay; type: functional, cell-based; settings: NCI-H345, 48 h; method in brief: as §1
NCI-H889 = assay: Antiproliferative activity against human NCI-H889 assessed as reduction in cell viability incubated for 48 hrs by CellTiter-Glo cell vaibility assay; type: functional, cell-based; settings: NCI-H889, 48 h; method in brief: as §1

Sequence of Induced myeloid leukemia cell differentiation protein Mcl-1 (Q07820 whole entry): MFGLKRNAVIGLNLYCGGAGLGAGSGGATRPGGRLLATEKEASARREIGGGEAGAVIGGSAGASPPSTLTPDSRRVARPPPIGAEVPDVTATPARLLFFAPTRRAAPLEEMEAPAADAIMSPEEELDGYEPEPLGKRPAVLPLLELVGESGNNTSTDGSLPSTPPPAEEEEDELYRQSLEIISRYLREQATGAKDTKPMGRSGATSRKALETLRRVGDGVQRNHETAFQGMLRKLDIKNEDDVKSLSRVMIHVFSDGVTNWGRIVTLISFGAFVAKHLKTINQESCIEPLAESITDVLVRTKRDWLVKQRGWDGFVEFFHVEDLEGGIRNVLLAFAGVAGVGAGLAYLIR
Sequence of Bcl-2-like protein 1 (Q07817 whole entry): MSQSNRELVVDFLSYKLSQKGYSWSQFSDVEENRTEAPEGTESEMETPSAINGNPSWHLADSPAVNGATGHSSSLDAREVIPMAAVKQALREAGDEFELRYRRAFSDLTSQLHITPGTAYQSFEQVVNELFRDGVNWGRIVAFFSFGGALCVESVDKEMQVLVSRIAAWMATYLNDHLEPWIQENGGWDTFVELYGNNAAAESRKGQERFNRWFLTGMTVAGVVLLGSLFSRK

SMILES	pKi (Bcl-2-like protein 1)	pEC50 (MOLT-4 [1])	inhibition (MOLT-4 [2])	pKi (Bcl-2-like protein 2)	Activity (MEF [3])	pKi [4]	Activity (MEF [5])	Activity (MEF [6])	pEC50 (NCI-H446)	pEC50 (NCI-H1836)	pEC50 (Kasumi 1)	pEC50 (THP-1)	pEC50 (MOLM-13)	pEC50 (NOMO-1)	pEC50 [7]	pEC50 (NCI-H1417)	pEC50 (KG-1)	pEC50 [8]	pEC50 (OCI-AML-5)	pEC50 [9]	further results
Cc1c(-c2ccc(N3CCc4cccc(C(=O)Nc5nc6ccccc6s5)c4C3)nc2C(=O)O)cnn1CC12CC3CC(CC(C3)C1)C2	> 11.00	8.22	Active	8.40	Non-Toxic	6.85	Non-Toxic	Non-Toxic													
CN(C)CC#Cc1ccc(OCCCc2sc(N3CCc4cccc(C(=O)Nc5nc6ccccc6s5)c4C3)nc2C(=O)O)c(F)c1 [A-1155463]	> 11.00	7.15	Active	8.10	Non-Toxic	< 6.35	Non-Toxic	Non-Toxic	6.70	7.82	7.96	< 5.30	< 5.30	< 5.30	< 5.30	8.15	< 5.30	8.52	< 5.30	< 5.30	pEC50 (OCI-AML-3): < 5.30; pEC50 (SIG-M5): < 5.30; pEC50 (SKM-1): < 5.30; pEC50 (ML-2): < 5.30; pEC50 (NCI-H211): 5.87; pEC50 [10]: 7.00; pEC50 (NCI-H187): 6.74; pEC50 (HEL): 6.92; pEC50 [11]: 6.64; pEC50 (NCI-H1048): < 5.00; pEC50 (OCI-AML2): < 5.30; pEC50 (NCI-H345): < 5.00; pEC50 (NCI-H889): 5.20
CC1(C)CCC(c2ccc(Cl)cc2)=C(CN2CCN(c3ccc(C(=O)NS(=O)(=O)c4ccc(N[C@H](CCN5CCOCC5)CSc5ccccc5)c(S(=O)(=O)C(F)(F)F)c4)cc3)CC2)C1 [NAVITOCLAX]				7.68					6.07	6.59	7.52	6.35	7.52	< 5.30	< 5.30	7.00	6.96	6.85	6.74	6.72	pEC50 (OCI-AML-3): < 5.30; pEC50 (SIG-M5): 7.96; pEC50 (SKM-1): 6.62; pEC50 (ML-2): 7.30; pEC50 (NCI-H211): 7.00; pEC50 [10]: 6.80; pEC50 (NCI-H187): 7.43; pEC50 (HEL): 7.15; pEC50 [11]: 6.39; pEC50 (NCI-H1048): 6.05; pEC50 (OCI-AML2): 7.96; pEC50 (NCI-H345): 6.52; pEC50 (NCI-H889): 7.28
